Experimental data from different studies.
Lines come from different studies, so protocols differ.
Target: Misshapen-like kinase 1 (MINK1, Homo sapiens, UniProt Q8N4C8)

Compound | assay | conditions | remaining binding [%]
Cc1cnn2ncc(-c3ccnc(N(C)C)n3)c2c1 | binding | 1 µM | 92
FC(F)(F)c1ccc2c(c1)nc(-c1cccnc1)n2C1CC1 | cell-free assay, competition with immobilised ligand | 1 µM | 100
O=C(c1ccc(Nc2ncc(Cl)c(-c3ccc(Cl)s3)n2)cc1)N1CCC(N2CCCC2)CC1 | binding, competition with immobilised ligand | 1 µM | 17
CSc1cccnc1N1CCN(Cc2nc3ccccc3[nH]2)CC1 | cell-free assay, competition with immobilised ligand | 1 µM | 89
O=C(Nc1c[nH]nc1C(=O)NC1CCNCC1)c1cc(F)cc(F)c1 | binding, competition with immobilised ligand | 1 µM | 93
Cc1c[nH]c2nccc(Oc3c(F)cc(Nc4cc(Cl)nc(N)n4)cc3F)c12 | cell-free assay, competition with immobilised ligand | 0.1 µM | 100
CN(C)c1nccc(-c2cnn3ncccc23)n1 | binding | 1 µM | 81
O=C(O)[C@H]1[C@H](Cn2nnc3ccccc3c2=O)CC[C@@H]1C(=O)c1ccc(OCCC2CCOCC2)cc1 | cell-free assay, competition with immobilised ligand | 1 µM | 100
CN(CCCC(F)(F)F)c1nccc(-c2cnn3ncccc23)n1 | binding | 1 µM | 100
CN(C)C(=O)Cn1cc(-c2nc([C@@](C)(c3ccc(-c4cnc(N)nc4)cc3)C3CC3)no2)cn1 | cell-free assay, competition with immobilised ligand | 1 µM | 85
CNC(=O)[C@@H]1CC[C@@H](n2c(-c3ccc4cnccc4c3)nc3ccc(C(=O)NCc4cccc(C(N)=O)c4)cc32)C1 | binding, competition with immobilised ligand | 1 µM | 94
CC1CCCN1c1nccc(-c2cnn3ncccc23)n1 (stereo not shown) | binding | 1 µM | 90
O=C(NCCCN1CCOCC1)c1ccc(Nc2ncc(Cl)c(-c3ccc(Cl)s3)n2)cc1 | binding, competition with immobilised ligand | 1 µM | 20
N#Cc1ccc(Nc2ccc3[nH]c(=O)[nH]c3c2)c(Cl)c1 | cell-free assay, competition with immobilised ligand | 1 µM | 91
COc1ncc2cc3ccccc3nc2c1C#N | cell-free assay, competition with immobilised ligand | 5 µM | 99
CCN1CCN(Cc2ccc(C(=O)Nc3ccc(C)c(Oc4ccc5c(c4)CC(=O)N5)c3)cc2C(F)(F)F)CC1 | binding, competition with immobilised ligand | 1 µM | 100
C[C@@H]1CCN(c2nccc(-c3cnn4ncccc34)n2)C1 | binding | 1 µM | 74
CNCc1ccccc1-c1csc([C@H](C)Nc2nc(C)nc3cc(OC)c(OC)cc23)c1 | cell-free assay, competition with immobilised ligand | 1 µM | 88
c1cncc(-c2cccc(Nc3nccc(NC4CCCCC4)n3)c2)c1 | binding, competition with immobilised ligand | 10 µM | 4.8
O=C(NCCCN1CCOCC1)c1ccc(Nc2nccc(-c3cc4ccccc4s3)n2)cc1 | binding, competition with immobilised ligand | 1 µM | 46
N[C@H]1CCN(c2nccc(-c3cnn4ncccc34)n2)C1 | binding | 1 µM | 100
C=CC(=O)N1CCC(C(=O)NCC(=O)N2CCN(c3nc(-c4cnc(N)nc4C(F)F)nc(N4CCOCC4)n3)CC2)CC1 | binding, competition with immobilised ligand | 1 µM | 99
